Measurements gathered from unrelated publications.
Protocols differ between the studies behind these lines.
Target: Serine/threonine-protein kinase WNK2 (WNK2, Homo sapiens, UniProt Q9Y3S1)

SMILES | observed | method | concentration | remaining binding [%]
COc1ccc2c(c1)O[C@@H](c1ccc(OC)c(OC)c1)C[C@H]2NC(=O)C1(c2ccc3c(c2)OC(F)(F)O3)CC1 | cell-free assay | competition with immobilised ligand | 1 µM | 84
C=CC(=O)N1CCC(C(=O)NCC(=O)N2CCN(c3nc(-c4cnc(N)nc4C(F)F)nc(N4CCOCC4)n3)CC2)CC1 | binding | competition with immobilised ligand | 1 µM | 92
O=C(Nc1c[nH]nc1C(=O)NC1CCNCC1)c1cc(F)cc(F)c1 | binding | competition with immobilised ligand | 1 µM | 100
C[C@@H](c1ccc(-n2cnc3c(N)ncnc32)cc1)N1CCc2nn(C)c(Cc3ccccc3)c2C1=O | binding | competition with immobilised ligand | 0.1 µM | 65
CN(C)c1nccc(-c2cnc3ncccn23)n1 | binding |  | 1 µM | 94
CNCc1ccccc1-c1csc([C@H](C)Nc2nc(C)nc3cc(OC)c(OC)cc23)c1 | cell-free assay | competition with immobilised ligand | 1 µM | 99
O=C(c1ccc(Nc2ncc(Cl)c(-c3cc4ccccc4s3)n2)cc1)N1CCC(N2CCCC2)CC1 | binding | competition with immobilised ligand | 1 µM | 83
CC(C)(O)c1cncc(-c2nc3ccc(F)cc3n2C2CC2)c1 | cell-free assay | competition with immobilised ligand | 1 µM | 100
O=C(NCCCN1CCOCC1)c1ccc(Nc2nccc(-c3cc4ccccc4s3)n2)cc1 | binding | competition with immobilised ligand | 1 µM | 60
C[C@@H](c1cccc(C#N)c1)n1cc(Cl)cc(C(N)=O)c1=N | cell-free assay | competition with immobilised ligand | 1 µM | 67
N[C@@H]1CCN(c2nccc(-c3cnn4ncccc34)n2)C1 | binding |  | 1 µM | 95
COc1cnc(Nc2cccc(S(N)(=O)=O)c2)nc1N1CCN(c2ccccc2)CC1 | binding | competition with immobilised ligand | 1 µM | 35
CN(C)c1nccc(-c2cnn3ncccc23)n1 | binding |  | 1 µM | 37
CNC(=O)Nc1ccc2c(c1)CC[C@@]21OC(=O)N(CC(=O)N(Cc2ccc(F)cc2)[C@@H](C)C(F)(F)F)C1=O | cell-free assay | competition with immobilised ligand | 1 µM | 100
C[C@H]1CCN(c2nccc(-c3cnn4ncccc34)n2)C1 | binding |  | 1 µM | 98
Cc1cnc(Nc2ccc(C(=O)N3CCC(N4CCCC4)CC3)cc2)nc1-c1cc2ccccc2s1 | binding | competition with immobilised ligand | 1 µM | 69
CN(C)c1ncc(F)c(-c2cnn3ncccc23)n1 | binding |  | 1 µM | 82
CNC(=O)[C@@H]1CC[C@@H](n2c(-c3ccc4cnccc4c3)nc3ccc(C(=O)NCc4cccc(C(N)=O)c4)cc32)C1 | binding | competition with immobilised ligand | 1 µM | 100
F[C@@H]1CCN(c2nccc(-c3cnn4ncccc34)n2)C1 | binding |  | 1 µM | 100
Cc1c(NC(=O)c2cc(C(N)=O)nc3cc(F)ccc23)c(C(F)(F)F)nn1Cc1ccc(C(C)(C)C)cc1 | cell-free assay | competition with immobilised ligand | 1 µM | 100
